{"source": "ChEMBL document CHEMBL1151813", "about": "“Synthesis and cytotoxicity of bidesmosidic betulin and betulinic acid saponins” (J Nat Prod, 2009)", "key": {"A549": {"test_system": "A549", "test": "Cytotoxicity against human A549 cells after 48 hrs", "type": "functional, cell-based", "settings": "A549, 48 h", "outline": "(§1)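 Cells grown in MEM (Earle's salts, L-glutamine) with 10% FBS, vitamins, amino acids, pyruvate, penicillin/streptomycin at 37 °C, 5% CO2. 5 × 10³ cells/well adhered 16 h, then increasing concentrations in DMSO (final 0.5% v/v) for 48 h. Resazurin fluorescence read at ex 530/em 590 nm; survival vs control wells after blank subtraction. Three experiments in triplicate; IC50 as mean ± standard deviation.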"}, "PC-3": {"test_system": "PC-3", "test": "Cytotoxicity against human PC3 cells after 48 hrs", "type": "functional, cell-based", "settings": "PC-3, 48 h", "outline": "as §1"}, "MCF7": {"test_system": "MCF7", "test": "Cytotoxicity against human MCF7 cells after 48 hrs", "type": "functional, cell-based", "settings": "MCF7, 48 h", "outline": "as §1"}, "[1]": {"test": "Cytotoxicity against human WS1 cells after 48 hrs", "type": "cell-based", "settings": "WS1, 48 h"}, "DLD-1": {"test_system": "DLD-1", "test": "Cytotoxicity against human DLD1 cells after 48 hrs", "type": "functional, cell-based", "settings": "DLD-1, 48 h", "outline": "as §1"}}}
{"compound": "C=C(C)[C@@H]1CC[C@]2(CO[C@@H]3O[C@H](CO)[C@@H](O)[C@H](O)[C@H]3O)CC[C@]3(C)[C@H](CC[C@@H]4[C@@]5(C)CC[C@H](O[C@@H]6O[C@@H](C)[C@H](O)[C@@H](O)[C@H]6O)C(C)(C)[C@@H]5CC[C@]43C)[C@@H]12", "values": [{"measurement": "IC50", "setting": "A549", "value": 16.8, "unit": "µM"}, {"measurement": "IC50", "setting": "PC-3", "value": 6.9, "unit": "µM"}, {"measurement": "IC50", "setting": "MCF7", "value": 9, "unit": "µM"}, {"measurement": "IC50", "setting": "[1]", "value": 5.3, "unit": "µM"}, {"measurement": "IC50", "setting": "DLD-1", "value": 10.6, "unit": "µM"}]}
{"compound": "C=C(C)[C@@H]1CC[C@]2(C(=O)O[C@@H]3O[C@H](CO)[C@@H](O)[C@H](O)[C@H]3O)CC[C@]3(C)[C@H](CC[C@@H]4[C@@]5(C)CC[C@H](O[C@@H]6O[C@H](CO)[C@@H](O)[C@H](O)[C@H]6O)C(C)(C)[C@@H]5CC[C@]43C)[C@@H]12", "values": [{"measurement": "IC50", "setting": "A549", "value": "> 100", "unit": "µM"}, {"measurement": "IC50", "setting": "PC-3", "value": 66, "unit": "µM"}, {"measurement": "IC50", "setting": "MCF7", "value": 20, "unit": "µM"}, {"measurement": "IC50", "setting": "[1]", "value": 35, "unit": "µM"}, {"measurement": "IC50", "setting": "DLD-1", "value": "> 100", "unit": "µM"}]}
{"compound": "C=C(C)[C@@H]1CC[C@]2(CO[C@@H]3O[C@H](CO)[C@@H](O)[C@H](O)[C@H]3O)CC[C@]3(C)[C@H](CC[C@@H]4[C@@]5(C)CC[C@H](O[C@@H]6OC[C@H](O)[C@H](O)[C@H]6O)C(C)(C)[C@@H]5CC[C@]43C)[C@@H]12", "values": [{"measurement": "IC50", "setting": "A549", "value": "> 100", "unit": "µM"}, {"measurement": "IC50", "setting": "PC-3", "value": 5.3, "unit": "µM"}, {"measurement": "IC50", "setting": "MCF7", "value": 9.5, "unit": "µM"}, {"measurement": "IC50", "setting": "[1]", "value": 4.5, "unit": "µM"}, {"measurement": "IC50", "setting": "DLD-1", "value": 19, "unit": "µM"}]}
{"compound": "C=C(C)[C@@H]1CC[C@]2(C(=O)O[C@@H]3O[C@H](CO)[C@@H](O)[C@H](O)[C@H]3O)CC[C@]3(C)[C@H](CC[C@@H]4[C@@]5(C)CC[C@H](O)C(C)(C)[C@@H]5CC[C@]43C)[C@@H]12", "values": [{"measurement": "IC50", "setting": "A549", "value": "> 100", "unit": "µM"}, {"measurement": "IC50", "setting": "PC-3", "value": "> 100", "unit": "µM"}, {"measurement": "IC50", "setting": "MCF7", "value": "> 100", "unit": "µM"}, {"measurement": "IC50", "setting": "[1]", "value": "> 100", "unit": "µM"}, {"measurement": "IC50", "setting": "DLD-1", "value": "> 100", "unit": "µM"}]}
{"compound": "C=C(C)[C@@H]1CC[C@]2(C(=O)O[C@@H]3O[C@H](CO)[C@@H](O)[C@H](O)[C@H]3O)CC[C@]3(C)[C@H](CC[C@@H]4[C@@]5(C)CC[C@H](O[C@@H]6OC[C@H](O)[C@H](O)[C@H]6O)C(C)(C)[C@@H]5CC[C@]43C)[C@@H]12", "values": [{"measurement": "IC50", "setting": "A549", "value": 76, "unit": "µM"}, {"measurement": "IC50", "setting": "PC-3", "value": 68, "unit": "µM"}, {"measurement": "IC50", "setting": "MCF7", "value": 23, "unit": "µM"}, {"measurement": "IC50", "setting": "[1]", "value": 50, "unit": "µM"}, {"measurement": "IC50", "setting": "DLD-1", "value": 60, "unit": "µM"}]}
{"compound": "C=C(C)[C@@H]1CC[C@]2(CO[C@@H]3O[C@H](CO)[C@@H](O)[C@H](O)[C@H]3O)CC[C@]3(C)[C@H](CC[C@@H]4[C@@]5(C)CC[C@H](O[C@@H]6O[C@H](CO)[C@@H](O)[C@H](O)[C@H]6O)C(C)(C)[C@@H]5CC[C@]43C)[C@@H]12", "values": [{"measurement": "IC50", "setting": "A549", "value": "> 100", "unit": "µM"}, {"measurement": "IC50", "setting": "PC-3", "value": "> 100", "unit": "µM"}, {"measurement": "IC50", "setting": "MCF7", "value": 14.5, "unit": "µM"}, {"measurement": "IC50", "setting": "[1]", "value": 20, "unit": "µM"}, {"measurement": "IC50", "setting": "DLD-1", "value": 27, "unit": "µM"}]}
{"compound": "C=C(C)[C@@H]1CC[C@]2(CO[C@@H]3O[C@@H](C)[C@H](O)[C@@H](O)[C@H]3O)CC[C@]3(C)[C@H](CC[C@@H]4[C@@]5(C)CC[C@H](O[C@@H]6O[C@@H](C)[C@H](O)[C@@H](O)[C@H]6O)C(C)(C)[C@@H]5CC[C@]43C)[C@@H]12", "values": [{"measurement": "IC50", "setting": "A549", "value": 1.9, "unit": "µM"}, {"measurement": "IC50", "setting": "PC-3", "value": 1.8, "unit": "µM"}, {"measurement": "IC50", "setting": "MCF7", "value": 1.7, "unit": "µM"}, {"measurement": "IC50", "setting": "[1]", "value": 1.3, "unit": "µM"}, {"measurement": "IC50", "setting": "DLD-1", "value": 1.9, "unit": "µM"}]}
{"compound": "C=C(C)[C@@H]1CC[C@]2(C(=O)O[C@@H]3O[C@H](CO)[C@@H](O)[C@H](O)[C@H]3O)CC[C@]3(C)[C@H](CC[C@@H]4[C@@]5(C)CC[C@H](O[C@@H]6O[C@@H](C)[C@H](O)[C@@H](O)[C@H]6O)C(C)(C)[C@@H]5CC[C@]43C)[C@@H]12", "values": [{"measurement": "IC50", "setting": "A549", "value": 23, "unit": "µM"}, {"measurement": "IC50", "setting": "PC-3", "value": 11.2, "unit": "µM"}, {"measurement": "IC50", "setting": "MCF7", "value": 5.7, "unit": "µM"}, {"measurement": "IC50", "setting": "[1]", "value": 9, "unit": "µM"}, {"measurement": "IC50", "setting": "DLD-1", "value": 11, "unit": "µM"}]}
{"compound": "C=C(C)[C@@H]1CC[C@]2(C(=O)O[C@@H]3O[C@@H](C)[C@H](O)[C@@H](O)[C@H]3O)CC[C@]3(C)[C@H](CC[C@@H]4[C@@]5(C)CC[C@H](O[C@@H]6O[C@@H](C)[C@H](O)[C@@H](O)[C@H]6O)C(C)(C)[C@@H]5CC[C@]43C)[C@@H]12", "values": [{"measurement": "IC50", "setting": "A549", "value": 7.2, "unit": "µM"}, {"measurement": "IC50", "setting": "PC-3", "value": 7.2, "unit": "µM"}, {"measurement": "IC50", "setting": "MCF7", "value": 6, "unit": "µM"}, {"measurement": "IC50", "setting": "[1]", "value": 4.9, "unit": "µM"}, {"measurement": "IC50", "setting": "DLD-1", "value": 7.3, "unit": "µM"}]}
{"compound": "C=C(C)[C@@H]1CC[C@]2(CO[C@@H]3O[C@H](CO)[C@@H](O)[C@H](O)[C@H]3O)CC[C@]3(C)[C@H](CC[C@@H]4[C@@]5(C)CC[C@H](O)C(C)(C)[C@@H]5CC[C@]43C)[C@@H]12", "values": [{"measurement": "IC50", "setting": "A549", "value": "> 100", "unit": "µM"}, {"measurement": "IC50", "setting": "PC-3", "value": "> 100", "unit": "µM"}, {"measurement": "IC50", "setting": "MCF7", "value": "> 100", "unit": "µM"}, {"measurement": "IC50", "setting": "[1]", "value": "> 100", "unit": "µM"}, {"measurement": "IC50", "setting": "DLD-1", "value": "> 100", "unit": "µM"}]}
{"compound": "C=C(C)[C@@H]1CC[C@]2(C(=O)O)CC[C@]3(C)[C@H](CC[C@@H]4[C@@]5(C)CC[C@H](O)C(C)(C)[C@@H]5CC[C@]43C)[C@@H]12", "note": "[BETULINIC ACID]", "values": [{"measurement": "IC50", "setting": "A549", "value": 10.3, "unit": "µM"}, {"measurement": "IC50", "setting": "PC-3", "value": 40, "unit": "µM"}, {"measurement": "IC50", "setting": "MCF7", "value": 41, "unit": "µM"}, {"measurement": "IC50", "setting": "[1]", "value": 12, "unit": "µM"}, {"measurement": "IC50", "setting": "DLD-1", "value": 15, "unit": "µM"}]}
{"compound": "C=C(C)[C@@H]1CC[C@]2(CO)CC[C@]3(C)[C@H](CC[C@@H]4[C@@]5(C)CC[C@H](O)C(C)(C)[C@@H]5CC[C@]43C)[C@@H]12", "note": "[BETULIN]", "values": [{"measurement": "IC50", "setting": "A549", "value": 3.8, "unit": "µM"}, {"measurement": "IC50", "setting": "PC-3", "value": 17.9, "unit": "µM"}, {"measurement": "IC50", "setting": "MCF7", "value": 23.3, "unit": "µM"}, {"measurement": "IC50", "setting": "[1]", "value": 3.6, "unit": "µM"}, {"measurement": "IC50", "setting": "DLD-1", "value": 6.6, "unit": "µM"}]}
{"compound": "COc1cc([C@@H]2c3cc4c(cc3[C@@H](O[C@@H]3O[C@@H]5CO[C@@H](C)O[C@H]5[C@H](O)[C@H]3O)[C@H]3COC(=O)[C@H]23)OCO4)cc(OC)c1O", "note": "[ETOPOSIDE]", "values": [{"measurement": "IC50", "setting": "A549", "value": 1.2, "unit": "µM"}, {"measurement": "IC50", "setting": "PC-3", "value": 1.7, "unit": "µM"}, {"measurement": "IC50", "setting": "MCF7", "value": 0.7, "unit": "µM"}, {"measurement": "IC50", "setting": "[1]", "value": 34, "unit": "µM"}, {"measurement": "IC50", "setting": "DLD-1", "value": 27, "unit": "µM"}]}
